MC4R barr agon: activates human MC4R beta-arrestin recruitment; P32245; U2OS MC4R beta-arrestin complementation, luminescence; percent of melanotan II response, DMSO zero; activation, % at 8.9 µM; 360,000 compounds, 0.98% hits; AID 540308;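 active = activation above a per-plate cutoff, the mean activation of sample wells on that plate plus 3 SD, cut at about 8% in these data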
Target sequence (P32245 whole entry, looked up): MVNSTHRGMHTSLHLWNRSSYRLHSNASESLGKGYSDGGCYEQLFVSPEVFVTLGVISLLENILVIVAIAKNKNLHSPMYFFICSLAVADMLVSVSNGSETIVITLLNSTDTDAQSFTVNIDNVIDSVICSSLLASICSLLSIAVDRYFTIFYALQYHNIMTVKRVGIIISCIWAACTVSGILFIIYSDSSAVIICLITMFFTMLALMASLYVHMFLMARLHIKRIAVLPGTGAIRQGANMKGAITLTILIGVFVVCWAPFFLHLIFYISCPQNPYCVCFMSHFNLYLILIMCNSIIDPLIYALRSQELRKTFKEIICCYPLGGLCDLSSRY
TLR4 MyD88 comp: blocks binding of human TLR4 to MyD88. inhibition, % at 8.4 µM. 200,000 compounds, 0.18% hits. HeLa CL3-4 TLR4/MyD88 BLA complementation, FRET ratio. O00206+Q99836. AID 861; in the data active = inhibition above about 25%;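 also: 0% = vehicle and 100% = reference inhibitor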
MC4R antagonist: antagonists of human melanocortin 4 receptor (MC4R) | P32245 | MC4R-expressing cells, MTII-stimulated cAMP, LANCE TR-FRET | inhibition, % at 6.5 µM | 360,000 compounds, 0.48% hits | AID 540295;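 active = inhibition above its plate's cutoff, the mean of tested wells on that plate plus 3 SD, cut at about 29% in these data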;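 also: 0% = Melanotan II alone and 100% = Melanotan II plus saturating MCL0020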
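Material – human MC4R-expressing U2OS cells · Repeats – no replicates · Detection – TR-FRET with Eu-cAMP and labeled anti-cAMP, 671 nm · Times – compound 30 min, challenge 1 h, detection 1 h · Compound – single nominal compound dose of 6.5 µM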
TLR9-MyD88 inh: blocks human TLR9 binding to MyD88; AID 504734; inhibition, % at 4.98 µM; CHO BLA complementation TLR9-MyD88, CCF4 FRET ratio; 340,000 compounds, 0.21% hits;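 active = inhibition above the mean over all tested compounds plus 3 SD, cut at about 21% in these data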;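 also: 0% = DMSO only wells and 100% = clavulanate BLA inhibitor control wells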
NOD2-RIPK2 inh: NOD2-RIPK2 protein interaction inhibition | 360,000 compounds, 0.38% hits | CHO BLA complementation NOD2-RIPK2, CCF4 ratio | O43353 | inhibition, % at 4.98 µM | AID 624267; in the data active = inhibition above about 21%;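 also: 0% = vehicle only and 100% = reference blocker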
MIN6 prolif: MIN6 beta-cell proliferation induction. 330,000 compounds, 0.29% hits. MIN6 cells proliferation, ATPlite luminescence, 48 h; cells starved in 0.2% serum; 100% = growth in 10% serum. proliferation, % at 10 µM;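 active = compounds whose signal lies at least 3.5 SD above the mean of all wells on their plate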;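 also: 0% = DMSO-treated cells in low-serum medium and 100% = 10% serum control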
NOD2 RIPK2 conf: NOD2-RIPK2 interaction inhibition confirmed | shares compounds with NOD2-RIPK2 inh | CHO cells, NOD2-RIPK2 BLA complementation, CCF4 FRET | inhibition, % at 4.98 µM | 1,200 compounds, 70% hits | AID 624370;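 active = mean inhibition across replicates above a set limit taken from the earlier primary screen, cut at about 21% in these data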;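 also: 0% = DMSO-only wells and the high end = clavulanate BLA-blocked wells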
NOD2 BLA counter: counter-screen for NOD2-RIPK2 interaction inhibitors: BLA reporter. CHO BLA reporter, CCF4 FRET ratio, counterscreen. shares compounds with NOD2-RIPK2 inh. inhibition, % at 4.98 µM. 1,200 compounds, 57% hits;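 active = mean inhibition above the low-control mean inhibition plus three low-control SD, cut at about 11% in these data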;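 also: 0% = DMSO only wells and 100% = clavulanate high control wells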
Starred values were filed as active, the others as inactive; . = not tested or not shown. Only some compounds are listed: those with a hit (about 2.1% of all), similar ones and a draw of the others.

SMILES	MC4R barr agon	TLR4 MyD88 comp	MC4R antagonist	TLR9-MyD88 inh	NOD2-RIPK2 inh	MIN6 prolif	NOD2 RIPK2 conf	NOD2 BLA counter
CC(OC(=O)CNC(=O)c1sc2ccccc2c1Cl)c1ccccc1 (configuration not stated)	-1	.	-1	5	0	-1	.	.
Cc1ccc(S(=O)(=O)N2CCC(N3CCN(C)CC3)CC2)cc1Cl	1	.	-5	-4	-8	-2	.	.
CC(C)(C)c1ccc(/C=C2\Oc3cc(O)ccc3C2=O)cc1	2	.	-10	21	24*	-4	27*	45*
CSc1ccc(C(=O)C2CCCN(C(=O)CCc3c(C)nn(C)c3C)C2)cc1 (configuration not stated)	-1	.	1	3	8	-3	.	.
Cc1c(C(N)=O)cc([N+](=O)[O-])cc1[N+](=O)[O-]	-2	.	3	-3	-1	.	.	.
Cc1ccc(S(=O)(=O)N2CCOCC2)cc1-c1n[nH]c(=S)n1-c1ccccc1	-2	.	4	0	-5	1	.	.
CN1CCN(C2CC(=O)N(c3ccc4c(c3)OCCO4)C2=O)CC1 (configuration not stated)	-1	-4	4	-6	24*	-1	-1	-2
O=C(O)c1cccc(-c2ccc(/C=N/Nc3ccc([N+](=O)[O-])cc3)o2)c1	-3	.	10	19	28*	-4	30*	32*
O=C(OCC(=O)N1CCN(c2ccccc2)CC1)c1cc(F)c(F)cc1Cl	-2	.	12	-7	21*	.	-14	-4
O=c1c(-c2cc3ccccc3[nH]2)nc2ccccc2n1C(CCc1ccccc1)c1nc2ccccc2[nH]1 (configuration not stated)	.	.	.	.	38*	.	36*	62*
NS(=O)(=O)c1ccc(N/C=C\C(=O)c2ccc3ccccc3c2)cc1	0	2	7	1	24*	0	4	12*
O=C(NC1CCCCC1)C(c1ccccc1)n1c(=O)c(-c2cc3ccccc3[nH]2)nc2ccccc21 (configuration not stated)	.	.	.	.	44*	.	40*	66*
CCCCCNC(=O)C(c1cc2ccccc2o1)n1c(=O)c(-c2cc3ccccc3[nH]2)nc2ccccc21 (configuration not stated)	.	.	.	.	48*	.	43*	66*
Cc1nc(-c2cccc(NS(=O)(=O)c3ccccc3)c2)cs1	2	4	-1	-7	-5	0	.	.
COc1ccccc1C(=O)n1nc(-c2ccccc2)nc1NCc1ccco1	1	9	15	21	30*	-2	10	16*
CCc1cc2c3c([nH]c2cc1S(=O)(=O)NCCCOC)CC(C)(C)CC3=O	-1	.	11	-18	-1	-3	.	.
O=C(CNC(=O)c1ccc(Br)o1)NNC(=O)c1ccccc1	0	.	10	-7	-2	-4	.	.
CC1CC(C)C(=NNC(N)=O)C(C(O)CC2CCC(=O)NC2=O)C1 (configuration not stated)	-2	.	7	-5	25*	.	2	0
N#Cc1ccc(C(C(=O)NC2CCCCC2)n2c(=O)c(-c3cc4ccccc4[nH]3)nc3ccccc32)cc1 (configuration not stated)	.	.	.	.	54*	.	50*	71*
COc1cc(C(=O)N2CCN(c3ccccc3)CC2)c2ccccc2n1	-2	.	-21	11	4	.	.	.
CCOC(=O)c1c(N2C(=O)C3C4C=CC(O4)C3C2=O)sc2c1CCCC2 (configuration not stated)	-3	2	16	-2	22*	-2	4	0
Cc1ccc(C(=O)NCC(=O)OCCOc2ccccc2Cl)cc1	3	.	4	10	-10	-3	.	.
